Platelet DG rel: modulates dense granule release in human platelets; AID 1663; human platelet-rich plasma, SFLLRN dense granule ATP release, luminescence; inhibition, %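 (compounds screened at 7.5 µM in platelet-rich plasma)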; actives 0.22% (n = 300,000);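 active = mean replicate score, as percent of positive control, at or above 50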
TRPC6 activator: activates the mouse TRPC6 cation channel; actives 0.13% (n = 310,000); HEK293-TRPC6 membrane potential dye fluorescence; active compounds read high; B-score at 10 µM;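 active = B-score of the integrated fluorescence ratio above library mean plus 3 SD, and starting fluorescence ratio within library mean plus 5 SD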;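 also: higher score means more depolarization so channel activation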
TRPC4 act: activators of mouse TRPC4 channel | HEK293 TRPC4beta/mu-opioid, Fluo4 calcium fluorescence; active compounds read high | B-score at 10 µM | actives 0.49% (n = 310,000);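 active = B-score above 5 SD of library B-scores, and initial fluorescence ratio not above library mean plus 5 SD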;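 also: positive B-score marks a calcium rise read as TRPC4 activation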
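Assay system: HEK293 stable line with TRPC4beta plus mu-opioid receptor; schedule: 45 min room-temperature Fluo4 loading, 110 s read; technique: kinetic Fluo4 calcium fluorescence; evaluation: integrated baseline-normalised fluorescence ratio, converted to per-well B score; controls: buffer (low) and maximal DAMGO (high)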
TRPC6 inh: blocks the mouse TRPC6 cation channel; HEK293-TRPC6, membrane potential dye, ACh-evoked depolarization; active compounds read low; B-score at 10 µM; actives 1.1% (n = 310,000); AID 2553;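 active = B-score under library mean minus 3 SD, initial fluorescence not abnormally high, positive integrated signal ratio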;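 also: B-score derived from integrated fluorescence ratio over the kinetic read; more negative B-score means stronger inhibition of depolarization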
TRPC4 PAM: TRPC4 (mouse) allosteric potentiation; Q9QUQ5; HEK293 TRPC4beta/mu-opioid, DAMGO EC20, Fluo-4 Ca2+ flux; active compounds read high; B-score at 10 µM; actives 0.42% (n = 310,000); AID 2227;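 active = B-score of calcium response area above 5 SD of library B-scores, with initial fluorescence ratio within 5 SD of library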;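 also: B-score of integrated fluorescence ratio over time as area under calcium response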
TRPC4 block: blocks the mouse TRPC4 cation channel | HEK293 TRPC4beta/mu-opioid, DAMGO-evoked Fluo4 calcium flux; active compounds read low | B-score at 10 µM | actives 0.39% (n = 300,000);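 active = B-score over 3 SD under the library average, no early fluorescence shift, positive overall ratio signal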
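Assay system: TRPC4beta/mu-opioid receptor HEK293 cell line; compound dosing: single concentration per test compound; detection: Fluo4 Ca2+ flux fluorescence; evaluation: per-well B score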
* hit, by the source's call; i = inactive; . = no result given. Compounds with a hit are over-represented: about 2.5% of the library has one in this group of screens.

SMILES	Platelet DG rel	TRPC6 activator	TRPC4 act	TRPC6 inh	TRPC4 PAM	TRPC4 block
COCC(C)NC(C(=O)Nc1ccc(Cl)c([N+](=O)[O-])c1)c1ccccc1 (configuration not stated)	-4.4	i	i	i	i	-7*
CCC(=O)c1cc2c(C)cc(=O)oc2c(C)c1OC(=O)C(C)C	-20.3	i	i	i	i	-6*
COCCn1nnnc1C(c1cccs1)N1CCN(c2nc3ccccc3s2)CC1 (configuration not stated)	-9.6	i	i	i	i	i
COC(=O)c1ccccc1NC(=O)CN1CCN(C23CC4CC(CC(C4)C2)C3)CC1	-1.2	19.8*	i	i	i	i
COc1cc(NC(=O)CSc2ncnc3sc4c(c23)CCC(C)C4)c(C(=O)O)cc1OC (configuration not stated)	-3.3	i	i	i	i	-6*
Cc1ccc(Cl)cc1N1CCN(Cc2nc3ccsc3c(=O)[nH]2)CC1	-1.4	i	i	i	28*	i
COc1ccccc1C1CCN(c2cc(O)ccc2[N+](=O)[O-])CC1	21.0	i	i	i	13*	-5*
COc1cc(NC(=O)NC2Cc3ccccc3C2)cc(OC)c1	5.9	i	i	i	i	i
CCOC(=O)c1[nH]ncc1CN1CCCC(C(=O)c2cccc3ccccc23)C1 (configuration not stated)	-3.6	i	i	i	i	i
Cc1cc(OCCCCn2ccnc2)cc(C)c1Cl	1.4	i	141*	i	i	i
O=C(Nc1ccsn1)c1ccc(Cl)cc1Cl	6.5	i	i	i	i	i
O=C(O)c1ccccc1/C=N/NC(=S)NCc1ccccc1	6.0	i	i	i	i	i
CCOc1c2ccc(C(=O)NCc3ccc(C)cc3)cc2nn1CCOC	-2.2	i	i	i	i	i
C=CCn1c2ccccc2c2nnc(SCC(=O)OCN3C(=O)c4ccccc4C3=O)nc21	5.4	i	i	i	i	i
c1ccc2cc(OCCCn3ccnc3)ccc2c1	-0.4	i	53*	i	11*	i
Cc1ccccc1-n1c(SCc2cccc(F)c2)nc2[nH]ncc2c1=O	8.3	i	i	i	13*	i
O=C(NCc1ccc2c(c1)OCO2)C1CCC(CNS(=O)(=O)c2ccccc2)CC1 (configuration not stated)	61.1*	i	i	i	i	i
CCOc1nc2cnccc2n(CC(=O)Nc2ccc(C)c(C)c2)c1=O	2.2	i	i	i	i	i
CN(C(=O)CSc1nc(-c2ccc(C(C)(C)C)cc2)c(C#N)c(=O)[nH]1)C1CCCCC1	-0.2	i	i	i	i	-6*
Cc1cccc(Cn2c(C(C)(C)C)cc3cccnc32)c1	4.2	i	i	i	i	-6*
CCCSc1nc(N)nc(-c2cccs2)c1C#N	-5.0	i	i	i	i	-6*
CC(C)c1ccccc1NC(=S)NN(Cc1ccccc1)c1ccccc1	2.1	i	i	i	27*	i
c1ccc(CNc2nc(-c3cccnc3)nc3ccccc23)cc1	3.3	i	i	i	i	i
Cc1cc(-c2cc(-c3ccccc3)on2)nc(NC2CCCC2)n1	-2.2	i	i	i	i	.
Cc1cc(Cl)cc(C)c1OCCCCn1ccnc1	-5.8	i	106*	i	i	i
COc1cccc(CN2CCNC(=O)C2CC(=O)NCCc2ccccn2)c1 (configuration not stated)	0.8	i	54*	i	i	i
CCOC(=O)N1CCN(c2nc(-c3ccccc3)c3ccccc3n2)CC1	6.5	i	i	i	i	i

Compound activity (PubChem BioAssay)
